Where a SMILES comes first, the peptide text is derived from it.
What was measured:
[1] = target: T1, PDZ2 (second PDZ domain, 1361-1456) from human PTP1E/PTPL1 (Homo sapiens, UniProt Q12923); assay: Fluorescence binding affinity of peptide to PDZ2
T1 sequence (Q12923 1361-1456): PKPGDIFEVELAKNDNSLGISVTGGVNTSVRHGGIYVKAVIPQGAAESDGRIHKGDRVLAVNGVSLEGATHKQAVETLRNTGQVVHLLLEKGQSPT

[2] = target: T1, PDZ2 (second PDZ domain, 1361-1456) from human PTP1E/PTPL1; assay: NMR titration binding affinity of peptide to PDZ2
Summary of the method: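 NMR titration of test peptide into PDZ2 expressed in E. coli BL21(DE3), 1 mM, in 150 mM NaCl, 50 mM sodium phosphate pH 6.8, 10% D2O, at 25 °C on 500/600 MHz spectrometers. Protein concentration by UV absorbance at 280 nm; Kd derived from titration.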

APC C-terminal peptide = target: T2, APC C-terminal peptide (Homo sapiens); assay: NMR titration
T2 chain: GSYLVTSV

Molecule: CC(=O)N[C@@H](CCC(=O)O)C(=O)N[C@@H](CC(N)=O)C(=O)N[C@@H](CCC(=O)O)C(=O)N[C@@H](CCC(N)=O)C(=O)N[C@H](C(=O)N[C@@H](CO)C(=O)N[C@@H](C)C(=O)N[C@H](C(=O)O)C(C)C)C(C)C [RA-GEF2] (Ac-ENEQVSAV-OH)
- Kd [1]: 10 µM

Molecule: CC(C)C[C@H](NC(=O)[C@H](Cc1ccc(O)cc1)NC(=O)[C@H](CO)NC(=O)CN)C(=O)N[C@H](C(=O)N[C@H](C(=O)N[C@@H](CO)C(=O)N[C@H](C(=O)O)C(C)C)[C@@H](C)O)C(C)C [APC] (H-GSYLVTSV-OH)
- Kd [2]: 10 µM

B1: PTP1E (PTPL1) PDZ2 1361-1456 (protein)
chain: T1 sequence (Q12923 1361-1456)
- Kd (APC C-terminal peptide): 10 µM

— publication PMC3001272 (Biochemistry, 2010)
